Results collected from several papers.
Target: Adenosine receptor A2a (ADORA2A, Homo sapiens, UniProt P29274)

| Structure (SMILES) | assay | conditions | inhibition |
| --- | --- | --- | --- |
| COc1cc(NC(C)=O)c(Cl)cc1C(=O)Nc1nccs1 | cell-free assay | 10 µM | 39.7% |
| Nc1nc[nH]c(=O)c1Cl | ligand displacement, radioligand | 30 µM, cell membranes | 23% |
| C#CCNc1nc(Cl)nc2c1ncn2[C@H]1[C@H](O)[C@H](O)[C@]2(C(=O)NC)C[C@H]12 | ligand displacement, radioligand | 10 µM, cell membranes | 23% |
| CCN(Cc1ccccc1C(F)(F)F)C(=O)C1CCN(S(=O)(=O)c2ccc3[nH]ncc3c2)CC1 | ligand displacement, radioligand | 10 µM | 3% |
| c1coc(-c2nc3ccc(CN4CCCCC4)cc3o2)c1 | ligand displacement, radioligand | 10 µM, cell membranes | 5% |
| O=C(c1ccc(F)cc1)N(Cc1ccccc1)C1CCCCC1 | cell-free assay | 10 µM | 5% |
| C=CN1CCCn2c1nc1c2c(=O)n(C)c(=O)n1C | ligand displacement, radioligand | 10 µM, cell membranes | 29% |
| CC(C)(C)OC(=O)N1CCN(CC(=O)Nc2ccc3oc(-c4ccco4)nc3c2)CC1 | ligand displacement, radioligand | 10 µM, cell membranes | 25% |
| Ic1cccc2cnccc12 | ligand displacement, radioligand | 10 µM | 8% |
| O=C(Nc1ccc(S(=O)(=O)N2CCC(Cl)CC2)cc1)c1ccc([N+](=O)[O-])o1 | ligand displacement, radioligand | 10 µM | 8% |
| c1ccc(N2CCN(CCc3ccc4oc(-c5ccco5)nc4c3)CC2)cc1 | ligand displacement, radioligand | 10 µM, cell membranes | 3% |
| O=C1N=C(N2CCCCN2)S/C1=C\c1ccc(F)cc1O | ligand displacement, radioligand | 10 µM | 10% |
